Screening results (PubChem)
In the library only some 3.5% were active in any assay of this set; here they are far more common.
rCAG RNA binder: molecules binding r(CAG) RNA repeats; inhibition, % at 3 µM; 370,000 compounds, 1.3% hits; r(CAG) RNA repeat, TO-PRO-1 dye displacement fluorescence; AID 651821;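 active = inhibition above the plate cutoff, the mean of all test compounds on that plate plus 3 SD, cut at about 35% in these data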;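 also: higher means more dye released from RNA so lower well fluorescence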
SIAE inh: human SIAE inhibition, primary screen | inhibition, % at 9.66 µM | AID 1053197 | Q9HAT2 | SIAE FP-Rh probe binding, fluorescence polarization | 370,000 compounds, 0.69% hits;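 active = inhibition above a cutoff: mean of compounds within the control limits plus 3 SD of those, cut at about 17% in these data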
PRMT1 FP inh: blocks human protein arginine methyltransferase 1. Q99873. recombinant PRMT1, activity-based probe fluorescence polarization. inhibition, % at 2.79 µM. 370,000 compounds, 1.3% hits. AID 652257;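 active = inhibition above about 21% made by adding two undisclosed values, limit read from the data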
Target sequence (Q99873 whole entry, looked up): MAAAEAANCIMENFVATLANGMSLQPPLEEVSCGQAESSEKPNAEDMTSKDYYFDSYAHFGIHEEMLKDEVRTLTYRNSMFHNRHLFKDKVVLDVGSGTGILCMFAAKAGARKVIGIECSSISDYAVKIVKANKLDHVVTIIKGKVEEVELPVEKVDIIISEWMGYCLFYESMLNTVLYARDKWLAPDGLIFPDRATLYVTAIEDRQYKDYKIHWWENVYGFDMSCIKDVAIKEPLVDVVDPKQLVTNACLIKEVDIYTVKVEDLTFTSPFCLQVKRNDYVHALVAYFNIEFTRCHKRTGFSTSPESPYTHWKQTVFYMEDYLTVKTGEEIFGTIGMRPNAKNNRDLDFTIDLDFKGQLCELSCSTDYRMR
HTRA1 inhibitor: inhibitors of human serine peptidase HTRA1. Q92743. recombinant HTRA1, FP-rhodamine activity-based probe, fluorescence polarization. inhibition, % at 5.96 µM. 340,000 compounds, 0.5% hits; in the data active = inhibition above about 36%
TCR-CD3 inh: blocks the human TCR-CD3 interaction; TAMRA-labeled TCR probe fluorescence, biochemical; AID 651800; 360,000 compounds, 0.37% hits; inhibition, % at 9.4 µM; in the data active = inhibition above about 19%;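 also: recombinant mutant TCR 2C K166C tagged with TAMRA read by polarization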
mABHD4 FP: inhibits mouse alpha/beta hydrolase domain 4. inhibition, % at 8.92 µM. purified mABHD4, FP-Rh probe fluorescence polarization. 370,000 compounds, 0.54% hits;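 active = inhibition exceeding the mean over every tested compound plus 3 SD, cut at about 30% in these data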
Target sequence (Q8VD66 whole entry, looked up, the tested form may be a part): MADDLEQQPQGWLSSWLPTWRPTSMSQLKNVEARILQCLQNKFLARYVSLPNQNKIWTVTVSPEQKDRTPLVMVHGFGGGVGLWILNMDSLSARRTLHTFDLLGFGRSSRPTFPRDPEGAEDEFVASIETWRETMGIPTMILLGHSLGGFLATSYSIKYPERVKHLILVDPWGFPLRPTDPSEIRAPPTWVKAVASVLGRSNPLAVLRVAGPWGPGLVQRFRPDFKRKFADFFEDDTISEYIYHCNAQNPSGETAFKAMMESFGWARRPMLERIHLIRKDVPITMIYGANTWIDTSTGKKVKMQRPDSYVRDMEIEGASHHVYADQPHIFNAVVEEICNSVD
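Assay system: Wild-type mouse ABHD4 protein | Medium: HEPES pH 7.0 buffer, 150 mM NaCl, 0.01% Pluronic F-127 | Incubation: Enzyme–compound pre-incubation 45 min, then probe 60 min, both 25 °C | Technique: Fluorescence polarization with parallel and perpendicular emission, 525/598 nm | Evaluation: % inhibition of FP-Rh probe binding versus controls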
PRMT1 inh conf: PRMT1 (human) inhibition, FP confirmation. recombinant His-PRMT1, activity-based probe fluorescence polarization. shares compounds with PRMT1 FP inh. 3,300 compounds, 42% hits. inhibition, % at 2.79 µM. AID 687036;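 active = mean inhibition across replicates above the hit cutoff derived for the earlier primary screen, cut at about 22% in these data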
Each line names hits and unclear results; the compound was inactive in the other large screens (follow-up assays come after a bar, where shown).

COc1ccc2cc1Oc1ccc(cc1)C[C@H]1c3cc(c(OC)cc3CCN1C)Oc1c(OC)c(OC)cc3c1[C@H](C2)N(C)CC3	none
COc1ccc(/C=N/NC(=O)c2ccccc2O)cc1Cn1cc([N+](=O)[O-])cn1	none
COc1ccc(CC(=O)Nc2cc(Cl)ccc2C(=O)O)cc1	none
Cc1ccc(/C=N/N2CCN(Cc3cccc4ccccc34)CC2)o1	PRMT1 FP inh 26.2 | PRMT1 inh conf inactive
CCN(C(=O)COc1cccc2cccnc12)C1CCS(=O)(=O)C1 (stereo not drawn)	PRMT1 FP inh 32.8 | PRMT1 inh conf inactive
O=C(COCc1ccccc1)N1CC[C@H]2[C@H](CCCN2Cc2ccccc2)C1	none (no result: HTRA1 inhibitor, TCR-CD3 inh)
CCCCCCOc1ccc(N2C(=O)CC(S/C(N)=N/N=C(\C)c3cccs3)C2=O)cc1 (stereo not drawn)	none
Cc1c(Cl)cccc1NC(CC(=O)c1ccccc1)C(=O)O (stereo not drawn)	PRMT1 FP inh 35 | PRMT1 inh conf inactive
O=C(CNC(=O)c1cccc([N+](=O)[O-])c1)OCCCC(=O)c1ccc(F)cc1	none
O=C(O)c1cc(-c2ccco2)nc2cc3ccccc3cc12	PRMT1 FP inh 26 | PRMT1 inh conf 22
Cc1cc(C)c(S(=O)(=O)N2CCN(C(=O)c3cc(=O)[nH]c4ccccc34)CC2)c(C)c1	none
CCc1ccccc1-c1cc(C(C)=O)c2n(c1=O)CCC2	none (no result: HTRA1 inhibitor, TCR-CD3 inh)
CC1CC(C)CN(C(=O)c2ccc(-c3ccc([N+](=O)[O-])cc3)o2)C1 (stereo not drawn)	PRMT1 FP inh 35.0 | PRMT1 inh conf inactive
COc1ccc(CCNC(=O)c2cc(-c3ccco3)nc3ccccc23)cc1	PRMT1 FP inh 40 (no result: HTRA1 inhibitor) | PRMT1 inh conf inactive
O=[n+]1c2c(n([O-])c3cc(F)ccc31)CCCC2	none
COC(=O)C1CSC2c3ccccc3C(=O)N12 (stereo not drawn)	PRMT1 FP inh 32.1 | PRMT1 inh conf inactive
COc1cccc(NC(=O)CSc2ccc(-c3ccco3)nn2)c1	PRMT1 FP inh 42.3 | PRMT1 inh conf inactive
Cc1cc(C)nc(SCCN2CCCCC2)n1	PRMT1 FP inh 26 | PRMT1 inh conf inactive
O=[N+]([O-])c1ccccc1S(=O)(=O)NC1CCCCCCC1	none
O=C(Nc1ccc(Cl)c(Cl)c1)Nc1ccc(N2CCCC2)c(S(=O)(=O)Nc2ccccc2Cl)c1	none
Nn1c(SCC(=O)Nc2nccs2)nnc1-c1cc(-c2ccc(Cl)cc2)n[nH]1	none (no result: HTRA1 inhibitor, TCR-CD3 inh)
C[C@@H](CCCCC1(C)OCCO1)CCC(=O)N(c1ccccc1)c1ccccc1	none (no result: HTRA1 inhibitor, TCR-CD3 inh)
O=C(CN1C(=O)CCSc2ccccc21)Nc1ccc(F)cc1F	none (no result: HTRA1 inhibitor, TCR-CD3 inh)
Cc1ccc(NCCC(=O)c2cccc([N+](=O)[O-])c2)cc1	PRMT1 FP inh 33.2 | PRMT1 inh conf 53.9
O=C1C(Cl)=C(N2CCOCC2)C(=O)N1c1ccccc1F	PRMT1 FP inh 40 | PRMT1 inh conf inactive
Cc1cc(NC(=O)CN2CCN(c3ccc(O)cc3)CC2)no1	PRMT1 FP inh 41.7 | PRMT1 inh conf inactive
O=C(NC1CCCCN(Cc2cccc(C(F)(F)F)c2)C1=O)c1cccc(F)c1 (stereo not drawn)	none (no result: HTRA1 inhibitor, TCR-CD3 inh)
CCOC(=O)[C@]12CCCC=C1N(CCCOC)C(=O)[C@@H]2CC(=O)NCc1cccs1	none (no result: HTRA1 inhibitor, TCR-CD3 inh)
CCCCn1c(NC(=O)CC)c(C#N)c2nc3ccccc3nc21	none
CSc1nc(C)c(C(=O)Nc2ccccc2)c(-c2ccco2)c1C#N	none
O=C(N/N=C/c1c(O)n(-c2ccccc2Cl)c(=O)c2ccccc12)C1COc2ccccc2O1 (stereo not drawn)	none (no result: rCAG RNA binder, SIAE inh, PRMT1 FP inh, TCR-CD3 inh, mABHD4 FP)
Cc1ccc(C(C)C)c(OCC(=O)NC(=S)Nc2ccccc2N2CCOCC2)c1	none
Cc1nnc(SCC2=C(C(=O)O)N3C(=O)C(NC(=O)COc4ccccc4)C3SC2)s1 (stereo not drawn)	PRMT1 FP inh 38 | PRMT1 inh conf 69
O=C(c1ccoc1)N1CCN(c2cc(-c3ccco3)nc3cc(-c4ccco4)nn23)CC1	PRMT1 FP inh 34 (no result: rCAG RNA binder, HTRA1 inhibitor, TCR-CD3 inh) | PRMT1 inh conf inactive
CCC(=O)N1CCN(c2ccccc2NC(=O)COc2cc(C)ccc2C(C)C)CC1	PRMT1 FP inh 111.7 | PRMT1 inh conf inactive
O=C(CSC1=NCCS1)Nc1ccc(S(=O)(=O)NC2CCCCC2)cc1	PRMT1 FP inh 29 | PRMT1 inh conf 26
O=C(OC12CCCN(C1)/C(=C/c1ccc(Cl)cc1)C2)c1ccccc1 (stereo not drawn)	none (no result: HTRA1 inhibitor, TCR-CD3 inh)
Cc1ccc(CNC(=O)CSc2c3c(nc4ccc(Cl)cc24)CCCC3)o1	PRMT1 FP inh 50.4 | PRMT1 inh conf inactive
O=c1[nH]sc2ccccc12	PRMT1 FP inh 72.3 | PRMT1 inh conf 85.6
COc1ccc(-c2n[nH]c(=S)n2/N=C/C=C\c2ccccc2OC)cc1	none
Cc1ccc(/C=C2\C(=O)Nc3ccccc32)o1	PRMT1 FP inh 60.0 | PRMT1 inh conf inactive
Cc1ccc(C(=O)/C=C/C(=O)O)cc1	PRMT1 FP inh 40.2 | PRMT1 inh conf 30.3
O=C(Nc1cccc(N2C(=O)C=CC2=O)c1)c1cccs1	PRMT1 FP inh 85.8 | PRMT1 inh conf 93.5
CC[n+]1c(/C=C2/C=C(C)CC(C)(C)C2)sc2ccc(OC)cc21	PRMT1 FP inh 36 | PRMT1 inh conf inactive
O=C(CCNc1ccccc1)c1cccc([N+](=O)[O-])c1	PRMT1 FP inh 36.5 | PRMT1 inh conf 30.4
O=C1C=CC(=Nc2ccc3c(c2)Cc2cc(F)ccc2-3)O1	PRMT1 FP inh 74 | PRMT1 inh conf 87
O=C(O)c1cc(-c2ccc(/C=C3\NC(=O)N(c4ccc(Cl)cc4)C3=O)o2)ccc1Cl	PRMT1 FP inh 26.6 | PRMT1 inh conf 21.7
CC[n+]1c(/C=C2\C=C(C)CC(C)C2)sc2ccccc21 (stereo not drawn)	none (no result: rCAG RNA binder, SIAE inh, PRMT1 FP inh, TCR-CD3 inh, mABHD4 FP)
CC(C)(C)N1Cc2nnn(CC3CCCCC3)c2-c2cc(F)ccc2S1(=O)=O	none (no result: HTRA1 inhibitor, TCR-CD3 inh)
c1coc(-c2cc3nc(NC4CCCCC4)ccn3n2)c1	PRMT1 FP inh 28.9 (no result: HTRA1 inhibitor) | PRMT1 inh conf inactive
O=c1oc2c(-c3cccc(F)c3)cc(O)cc2s1	PRMT1 FP inh 36 | PRMT1 inh conf inactive
